# Laboratory results taken from article PMC12339990 (Scientific Reports, 2025).
# “Also recorded” adds a separate entry of the source.
# T1: recombinant MSP (rMSP) (Mesocricetus auratus, UniProt Q9QXU1)
# T1 sequence (Q9QXU1 16-172): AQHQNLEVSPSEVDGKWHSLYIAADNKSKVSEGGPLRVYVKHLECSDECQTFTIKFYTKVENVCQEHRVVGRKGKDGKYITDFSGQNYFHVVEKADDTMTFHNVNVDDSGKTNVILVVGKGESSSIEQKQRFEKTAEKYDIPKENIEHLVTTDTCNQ
# T2: recombinant FLP (rFLP) (Mesocricetus auratus, UniProt Q99MG7)
# T2 sequence (Q99MG7 17-172): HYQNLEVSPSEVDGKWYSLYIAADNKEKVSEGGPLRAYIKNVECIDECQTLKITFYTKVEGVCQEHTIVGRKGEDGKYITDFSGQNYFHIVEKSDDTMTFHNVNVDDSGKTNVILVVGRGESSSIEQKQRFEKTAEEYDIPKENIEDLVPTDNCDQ
# T3: rMSP (Mesocricetus auratus, UniProt Q9QXU1)
# T3 sequence (Q9QXU1 16-172): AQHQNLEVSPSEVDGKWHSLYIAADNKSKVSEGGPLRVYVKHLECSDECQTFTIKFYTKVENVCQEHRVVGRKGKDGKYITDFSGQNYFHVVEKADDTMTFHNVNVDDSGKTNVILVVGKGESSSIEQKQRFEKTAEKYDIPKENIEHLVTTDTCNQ
# T4: nMSP (mixture of three natural MSP forms) (Mesocricetus auratus, UniProt Q9QXU1)
# T4 sequence (Q9QXU1 16-172): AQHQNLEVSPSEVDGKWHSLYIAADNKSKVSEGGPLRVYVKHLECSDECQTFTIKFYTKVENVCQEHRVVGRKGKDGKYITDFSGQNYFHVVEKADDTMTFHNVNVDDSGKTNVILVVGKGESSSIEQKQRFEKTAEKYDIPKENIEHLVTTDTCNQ
# T5: rFLP (Mesocricetus auratus, UniProt Q99MG7)
# T5 sequence (Q99MG7 17-172): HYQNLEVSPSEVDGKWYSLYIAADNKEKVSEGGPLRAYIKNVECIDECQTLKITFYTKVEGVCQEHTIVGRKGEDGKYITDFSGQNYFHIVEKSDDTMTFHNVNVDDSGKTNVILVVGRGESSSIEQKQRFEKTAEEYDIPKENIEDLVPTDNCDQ
# T6: 24 kDa MSP (Mesocricetus auratus, UniProt Q9QXU1)
# T6 sequence (Q9QXU1 16-172): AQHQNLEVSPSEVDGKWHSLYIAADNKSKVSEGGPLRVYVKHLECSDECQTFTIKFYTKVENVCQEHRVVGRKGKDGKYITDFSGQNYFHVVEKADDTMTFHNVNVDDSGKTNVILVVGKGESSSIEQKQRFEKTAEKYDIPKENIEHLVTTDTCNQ
# T7: 30 kDa MSP (Mesocricetus auratus, UniProt Q9QXU1)
# T7 sequence (Q9QXU1 16-172): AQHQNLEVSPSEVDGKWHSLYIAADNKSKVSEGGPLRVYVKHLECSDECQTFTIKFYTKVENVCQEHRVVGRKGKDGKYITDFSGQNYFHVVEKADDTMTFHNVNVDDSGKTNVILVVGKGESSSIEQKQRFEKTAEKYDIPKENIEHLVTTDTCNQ
# What was measured:
# Parameters in all cases: species or system Syrian hamsters (Mesocricetus auratus)
# [1] = molecular target: T1, recombinant MSP (rMSP); experiment: Fluorescence ligand binding / competitive displacement of probe 1-AMA from rMSP; details: for binding / competitor activity with rMSP in fluorescent-probe assay (in words): probe 1-AMA
# In short: (§1)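 rMSP was expressed in E. coli BL21(DE3) with 1 mM IPTG and purified by Ni-NTA and Sephadex G-75. Assays used 2 µM protein in 20 mM Tris-HCl pH 7.4 at 25 °C, excitation 295 nm, emission read at 485 nm. For Kd, 1-AMA (1 mM methanol stock) was titrated and fitted against free probe, assuming 1:1 binding and fully active protein. Competitors (0.25–40 µM) displaced 2 µM probe. IC50 was taken at half-maximal fluorescence; Ki = IC50/(1+[L]/Kd).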
# [2] = molecular target: T2, recombinant FLP (rFLP); experiment: Fluorescence ligand binding / competitive displacement of probe 1-NPN from rFLP; details: for binding / competitor activity with rFLP in fluorescent-probe assay (in words): probe 1-NPN
# In short: as §1, with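 “rFLP” for “rMSP”, “425” for “485”, “1-NPN” for “1-AMA”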
# [3] = molecular target: T3, rMSP; experiment: IBMP binding detected by GC-MS of protein peak after gel-filtration; details: ~7.2 mM IBMP, ~200 µM protein, 25 °C 1 h, Sephadex-G-25, DCM extract
# In short: (§2)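 The protein–IBMP mix was incubated on a rotary shaker, with chymotrypsin as negative control. After G-25 elution, fractions of the first OD280 peak were mixed with dichloromethane, vortexed and held overnight at −20 °C. The lower organic phase was analyzed by GC-MS: 2 µl splitless, helium 1 ml/min, oven 50→300 °C stepwise, 70 eV ionization, total ion current mode.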
# [4] = molecular target: T4, nMSP (mixture of three natural MSP forms); experiment: as above; details: ~7.2 mM IBMP, ~200 µM protein, 25 °C 1 h, Sephadex-G-25, DCM extract
# In short: as §2
# [5] = molecular target: T5, rFLP; experiment: as above; details: ~7.2 mM IBMP, ~200 µM protein, 25 °C 1 h, Sephadex-G-25, DCM extract
# In short: as §2
# [6] = molecular target: T6, 24 kDa MSP; experiment: Lectin binding
# In short: (§3)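 Natural MSP, a mixture of three forms purified from adult male submandibular gland, was tested with a digoxigenin-labelled lectin kit (GNA, SNA, MAA, DSA, PNA). It was also passed through Con A, WGA and jacalin affinity columns. Unbound fractions and fractions eluted with lectin-specific sugars were checked for MSP forms by SDS-PAGE.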
# [7] = molecular target: T7, 30 kDa MSP; experiment: Lectin binding
# In short: as §3
Molecule,binding / competitor activity with rMSP in fluorescent-probe assay (in words) [1],binding / competitor activity with rFLP in fluorescent-probe assay (in words) [2],other results
"Nc1cccc2cc3ccccc3cc12 [1-AMA, 1-aminoanthracene]",strong affinity,–,Kd [1]: ~1.86 µM
"c1ccc(Nc2cccc3ccccc23)cc1 [1-NPN, N-phenyl-1-naphthylamine]",–,strong affinity,Kd [2]: ~1.38 µM
C=CC(O)CCCCC (centres unmarked) [1-octen-3-ol],no competitor activity,no competitor activity,–
"O=C(O)c1cccc(O)c1O [2,3-dihydroxybenzoic acid]",no competitor activity,no competitor activity,–
"O=C(O)c1cc(O)ccc1O [2,5-dihrodoxy benzoic acid]",no competitor activity,no competitor activity,–
C[C@]12CC[C@@H]3c4ccc(O)cc4CC[C@H]3[C@@H]1CC[C@@H]2O [17β-estradiol],extremely weak competitors,extremely weak competitors,–
"COc1nccnc1CC(C)C [IBMP, 2-isobutyl-3-methoxypyrazine]",high affinity,high affinity,IBMP found by GC-MS in protein peak fraction (binding to rMSP) [3]: specific binding; also recorded: retain and specifically carry (i.e. bind) detectable levels; IBMP found by GC-MS in protein peak fraction (binding to nMSP) [4]: specific binding; also recorded: retain and specifically carry (i.e. bind) detectable levels; IBMP found by GC-MS in protein peak fraction (binding to rFLP) [5]: specific binding; also recorded: retain and specifically carry (i.e. bind) detectable levels
CC(=O)N(O)CCCCCNC(=O)CCC(=O)N(O)CCCCCNC(=O)CCC(=O)N(O)CCCCCN [deferoxamine],no competitor activity,no competitor activity,–
CCCCCCCCCCCCCCCCO [hexadecanol],no competitor activity,no competitor activity,–
CCCCCCCCCCCCCC(=O)O [myristic],no competitor activity,no competitor activity,–
CCCCCCCC/C=C\CCCCCCCC(=O)O [oleic],no competitor activity,no competitor activity,–
CCCCCCCCCCCCCCCC(=O)O [palmitic],no competitor activity,no competitor activity,–
CC(=O)[C@H]1CC[C@H]2[C@@H]3CCC4=CC(=O)CC[C@]4(C)[C@H]3CC[C@]12C [progesterone],extremely weak competitors,extremely weak competitors,–
CCCCCCCCCCCCCCCCCC(=O)O [stearic],no competitor activity,no competitor activity,–
C[C@]12CC[C@H]3[C@@H](CCC4=CC(=O)CC[C@@]43C)[C@@H]1CC[C@@H]2O [testosterone],extremely weak competitors,extremely weak competitors,–
"PNA: Peanut agglutinin, digoxigenin labeled (protein, UniProt P02872 24-273, looked up, digoxigenin label) Galactose-binding lectin: AETVSFNFNSFSEGNPAINFQGDVTVLSNGNIQLTNLNKVNSVGRVLYAMPVRIWSSATGNVASFLTSFSFEMKDIKDYDPADGIIFFIAPEDTQIPAGSIGGGTLGVSDTKGAGHFVGVEFDTYSNSEYNDPPTDHVGIDVNSVDSVKTVPWNSVSGAVVKVTVIYDSSTKTLSVAVTNDNGDITTIAQVVDLKAKLPERVKFGFSASGSLGGRQIHLIRSWSFTSTLITTTRRSIDNNEKKIMNMASA",–,–,Binding of lectin to 24 kDa MSP (in words) [6]: lack of binding; Binding of lectin to 30 kDa MSP (in words) [7]: lack of binding
